Screening data: PubChem BioAssay, Sanford-Burnham Center for Chemical Genomics
bIAP inh = bovine intestinal alkaline phosphatase inhibitors, primary screen, selectivity assay for TNAP inhibitor project, biochemical, bovine IAP, CDP-star luminescence. purified bovine IAP, 30 min. inhibition, % at 20 µM. 190,000 tested, under 10 active. AID 1019, 2008;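 active = over 50% inhibition of intestinal alkaline phosphatase at 20 µM in the single-dose screen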
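test system = bovine IAP enzyme | medium = DEA buffer 100 mM, pH 9.8, with MgCl2 1.0 mM, ZnCl2 0.02 mM | detection = luminescence | dosing = single compound dose of 20 µM, 2% DMSO final | incubation = 30 min reaction at room temperature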
mIAP block = inhibitors of mouse IAP, primary screen, biochemical, luminescence, uHTS. purified mouse IAP, CDP-Star luminescence, 30 min. inhibition, % at 10 µM. hit rate 0.2% among 330,000. AID 2806, 2010;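 active = inhibition of at least 40% at 10 µM in the primary screen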
hIAP activ = human IAP activators, primary screen, biochemical, luminescence, uHTS; Intestinal-type alkaline phosphatase (Homo sapiens), P09923; purified human IAP, CDP-Star luminescence, 30 min; hits give high values; 1 = vehicle-only enzyme, 0 = enzyme-free background; activation factor at 10 µM; hit rate 0.16% among 330,000; AID 2524, 2010;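 active = activation factor of the enzyme at least 2-fold when tested at 20 µM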
Target sequence (P09923 whole entry, looked up): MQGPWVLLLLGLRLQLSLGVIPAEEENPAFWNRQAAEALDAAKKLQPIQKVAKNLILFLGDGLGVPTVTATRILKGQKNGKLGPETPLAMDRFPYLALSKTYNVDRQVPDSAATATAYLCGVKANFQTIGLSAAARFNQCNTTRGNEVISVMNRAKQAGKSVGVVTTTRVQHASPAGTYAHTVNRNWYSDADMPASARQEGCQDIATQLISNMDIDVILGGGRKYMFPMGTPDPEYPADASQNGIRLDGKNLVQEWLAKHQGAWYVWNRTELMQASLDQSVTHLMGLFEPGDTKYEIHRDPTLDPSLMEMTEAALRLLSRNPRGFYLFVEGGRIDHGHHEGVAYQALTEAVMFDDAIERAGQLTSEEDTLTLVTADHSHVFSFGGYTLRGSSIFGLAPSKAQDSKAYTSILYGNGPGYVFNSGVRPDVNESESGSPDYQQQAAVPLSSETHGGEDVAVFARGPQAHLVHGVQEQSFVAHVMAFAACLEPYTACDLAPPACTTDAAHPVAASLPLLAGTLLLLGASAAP
hIAP block = human IAP inhibitors, primary screen, biochemical, luminescence, uHTS; Intestinal-type alkaline phosphatase (Homo sapiens), P09923; purified IAP, CDP-Star luminescence, 30 min; inhibition, % at 10 µM; hit rate 0.12% among 330,000; AID 2544, 2010;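 active = inhibition reaching a set limit with compound at 10 µM in the primary screen, cut at about 35% in these data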
mIAP activ = activators of mouse IAP, primary screen, biochemical, luminescence, uHTS; intestinal alkaline phosphatase [Mus musculus]; muIAP, CDP-Star luminescence, 30 min; hits give high values; 1 = vehicle-only enzyme signal, 0 = enzyme-free wells; activation factor at 10 µM; hit rate 0.24% among 330,000;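 active = activation factor of at least 2 at 20 µM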
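System: mouse IAP enzyme. Reagent: CDP-Star chemiluminescent phosphatase substrate. Benchmarks: DMSO wells, no-enzyme wells. Times: 30 min enzyme-substrate-compound incubation at room temperature. Detection: luminescence from enzymatic CDP-Star hydrolysis. Doses: test compounds delivered from DMSO solution.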
bIAP activator = bovine intestinal alkaline phosphatase activators, primary screen, biochemical, bovine IAP, CDP-star luminescence | alkaline phosphatase, intestinal [Bos taurus] | purified bovine IAP, 30 min; hits give high values; fold of DMSO-control signal, blank-subtracted | hit rate 0.17% among 200,000 | activation factor at 20 µM;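 active = activation factor of 2 or more at 20 µM, a signal rise over negative controls twice the positive control's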
hIAP act conf = human IAP activators, confirmation, biochemical, luminescence, single concentration, uHTS hits | purified IAP, CDP-Star luminescence, 30 min; hits give low values | shares compounds with hIAP activ | hit rate 10% among 880 | activation (%Activity, negative = activation), % at 8.3 µM;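 active = at least twofold enzyme activation in any of six single-dose repeats, which the averaged readout prints as negative percent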
Each line names hits and unclear results; the compound was inactive in the other large screens (follow-up assays come after a bar, where shown). An excerpt weighted towards active compounds, which were near 0.72% of everything screened.

Cc1ccc(S(=O)(=O)N(C)CC(=O)N2CC(C)OC(C)C2)cc1 (centres undefined)	none (no result: bIAP inh, bIAP activator)
COc1ccc(OC(=O)c2cccnc2)cc1	hIAP block 41.1 | hIAP act conf inactive
CC(C)CCNC(=O)C1CCN(C(=O)N(C)C)CC1	hIAP block 47 | hIAP act conf inactive
O=C(NNc1nc2c(F)cccc2s1)c1cc(=O)c2ccccc2o1	hIAP activ 2.7 | hIAP act conf inactive
Cn1nc(C(=O)NC2CCCCC2)c2ccccc2c1=O	none
CCOC(=O)c1cnc(-n2nc(C)cc2C)nc1NNc1nc(C)cc(C)n1	none (no result: bIAP inh, bIAP activator) | hIAP act conf inactive
COC(=O)c1cc(C#N)c(Oc2ccccc2OC)nc1C	hIAP block 36 | hIAP act conf inactive
CC1CCCC/C1=N/Nc1ccc([N+](=O)[O-])cc1[N+](=O)[O-] (centres undefined)	hIAP block 37 (no result: bIAP inh) | hIAP act conf inactive
O=C(NNC(=S)NCc1ccco1)c1ccccc1Br	hIAP activ 2.3 (no result: bIAP inh, bIAP activator) | hIAP act conf inactive
CCOC(=O)N1CCN(S(=O)(=O)CCNC(=O)c2ccc(F)cc2)CC1	none (no result: bIAP inh, bIAP activator)
CCCCNC1c2ccccc2C(=O)N1Cc1ccccc1 (centres undefined)	none (no result: bIAP inh, bIAP activator)
Cc1cccc(NC(=O)c2cn(-c3ccccc3)nc2-c2ccccc2)c1	mIAP activ 2.6
COc1ccc(CNS(=O)(=O)c2cccc(S(=O)(=O)N3CCOCC3)c2)cc1	hIAP block 36 | hIAP act conf inactive
CCOc1ccc(S(=O)(=O)NCCC(=O)NCCc2ccc(C(C)C)cc2)cc1	none (no result: bIAP inh, bIAP activator)
CCNC(=O)Cc1c(OC)ccc2cc(Br)ccc12	hIAP block 43 | hIAP act conf inactive
COc1cccc(/C=N/NC(=O)c2cc(-c3ccccn3)nc3ccccc23)c1O	hIAP activ 2.1 (no result: bIAP inh, bIAP activator) | hIAP act conf inactive
COc1cccc2c1cc1c(=O)n(CC(=O)NCCCN3CCN(C)CC3)nc(C)n12	hIAP block 43 (no result: bIAP inh, bIAP activator) | hIAP act conf inactive
CC(NC(=O)c1ccc2nc[nH]c2c1)c1ccccc1 (centres undefined)	hIAP activ 2.4 | hIAP act conf inactive
C/C=C(\C)C(=O)NCCN1C2=NC[C@@H](Cc3ccccc3)N2C[C@@H]1Cc1ccc(OC)cc1	none (no result: bIAP inh, bIAP activator)
O=C(NCCCCNC(=O)c1ccccc1F)c1ccccc1F	hIAP block 37 (no result: bIAP inh, bIAP activator) | hIAP act conf inactive
CC1(C)C(=O)N(CCN2CCC(C(=O)c3ccc(F)cc3)CC2)c2ccccc21	none (no result: bIAP inh, bIAP activator)
O=C(Nc1ccc(NC(=O)c2ccc(Cl)c(S(=O)(=O)N3CCOCC3)c2)cc1)c1ccccc1	none (no result: bIAP inh, bIAP activator)
COc1ccc(S(=O)(=O)N(CC(=O)N2CCOCC2)Cc2ccccc2)cc1	hIAP activ 3.16 | hIAP act conf inactive
O=C(NC(=S)NNC(=O)c1ccccc1O)c1ccccc1	hIAP activ 2.14 (no result: bIAP inh, bIAP activator) | hIAP act conf inactive
CC(C)CC(=O)Nc1ccc(C(=O)NNC(=S)NC(=O)C2CCCCC2)cc1	hIAP activ 2.62 | hIAP act conf inactive
C=CCSC1=N/C(=C\c2sccc2C)C(=O)S1	none
O=C(O)c1ccccc1C(=O)Nc1ccc(Br)c(C(F)(F)F)c1	none (no result: bIAP inh, bIAP activator)
Cc1ccc(Cl)cc1NC(=O)C(=O)N/N=C/c1ccc2c(c1)OCO2	hIAP activ 2.16 (no result: bIAP inh, bIAP activator) | hIAP act conf inactive
O=C(O)CCn1nnc(-c2cccs2)n1	hIAP activ 2 | hIAP act conf inactive
CSc1ccccc1NC(=O)CN(C)Cc1cc(=O)n2ccsc2n1	none
CCn1cnc2sc(C(=O)O)c(C)c2c1=O	hIAP activ 3.9 | hIAP act conf inactive
Cc1cccc(C)c1OCC(=O)Nc1ccc2c(c1)OCCO2	none (no result: bIAP inh, bIAP activator)
Cc1cccc(C)c1OCC(=O)N(Cc1ccc(N(C)C)cc1)C1CCS(=O)(=O)C1 (centres undefined)	none (no result: bIAP inh, bIAP activator)
c1ccc(COc2ccc(CNn3cnnc3)cc2)cc1	hIAP block 54 | hIAP act conf inactive
COc1ccc(OC)c(-c2cnc(OC(C)(C)C)nc2OC(C)(C)C)c1	none
O=C(CSCc1ccc(Br)cc1)NCCc1ccccc1	none (no result: bIAP inh, bIAP activator)
Oc1cccc(C=Nc2cccc3ccccc23)c1O	none (no result: bIAP inh, bIAP activator)
Cc1cc(O)c(-c2cc(C(=O)NCCc3ccc(S(N)(=O)=O)cc3)[nH]n2)cc1C	hIAP activ 2.2 (no result: bIAP inh, bIAP activator) | hIAP act conf inactive
CC1=NN(c2ccc(C)cc2)C(=O)/C1=C/c1ccc(-c2cc([N+](=O)[O-])ccc2O)o1	none (no result: bIAP inh, bIAP activator)
Cc1cc2nc(C3CCN(CC4COc5ccccc5O4)CC3)[nH]c2cc1C (centres undefined)	bIAP activator 4.5
S=c1[nH]nc(-c2ccco2)n1-c1ccccc1Cl	none
CC1Cn2c(nnc2C23CC4CC(CC(C4)C2)C3)S1 (centres undefined)	hIAP activ 2 | hIAP act conf inactive
O=C(Nc1ccc(Cl)cc1)c1nc[nH]c1C(=O)NCCCNC(=O)c1[nH]cnc1C(=O)Nc1ccc(Cl)cc1	hIAP activ 2.1 (no result: bIAP inh, bIAP activator) | hIAP act conf inactive
Cc1cc(OCC(=O)NCCc2c[nH]c3ccccc23)c2c(C)cc(=O)oc2c1	none (no result: bIAP inh, bIAP activator)
COc1ccc(S(=O)(=O)N2CCC(C(=O)N[C@@H](C)C(=O)NC3CCCC3)CC2)cc1	none (no result: bIAP inh, bIAP activator)
NS(=O)(=O)c1ccc2c(c1)C1C=CCC1C(C1CC=CCC1)N2 (centres undefined)	mIAP block 56.4
Cc1cc(/C=N/NC(N)=S)c(O)c(/C=N/NC(N)=S)c1	hIAP activ 2.8 (no result: bIAP inh, bIAP activator) | hIAP act conf inactive
CCOC(=O)C(=O)N/N=C(/c1ccccc1)c1ccc(OC)cc1	hIAP block 37.2 (no result: bIAP inh, bIAP activator) | hIAP act conf inactive
COC(=O)c1cc(NC(=O)Cn2nc(C)n3cccc3c2=O)cc(C(=O)OC)c1	hIAP block 38.6 (no result: bIAP inh, bIAP activator) | hIAP act conf inactive
COc1cc(/C=C2/SC(=Nc3ccc(O)cc3)NC2=O)cc(OC)c1O	none
c1ccc(-n2ncc3c2ncn2nc(-c4ccco4)nc32)cc1	hIAP block 52 | hIAP act conf inactive
COc1cccc(/C=N/Nc2nc(-c3cccnc3)nc3ccccc23)c1	hIAP block 58 (no result: bIAP inh, bIAP activator) | hIAP act conf inactive
O=C(Nc1cc(S(=O)(=O)N2CCCCCC2)ccc1OCC(F)(F)F)c1ccc(=O)[nH]c1	none (no result: bIAP inh, bIAP activator)
COc1ccc(NC(=O)CN(C)S(=O)(=O)c2ccc3[nH]c(=O)oc3c2)cc1	none (no result: bIAP inh, bIAP activator)
Cn1cccc1-c1cc(C(=O)N/N=C/c2cc(Br)ccc2O)[nH]n1	hIAP activ 2.54 (no result: bIAP inh, bIAP activator) | hIAP act conf inactive
CC1(C(=O)OCC(=O)Nc2nnc(-c3ccccc3)o2)CC1(Cl)Cl (centres undefined)	none (no result: bIAP inh, bIAP activator)
